Assay results published in PMC3582785 (Arthritis and rheumatism, 2013).

Test system: SE-expressing peptides and tetrameric proteins
Assay: SPR binding of CRT variants
Details: citrullinated CRT compared to non-citrullinated CRT
Method in brief: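 Native, PAD-citrullinated or Arg→Ala mouse CRT was immobilised at 3000 RU. Analytes were 15mer SE-positive or SE-negative control peptides at 330 μM, and HLA-DR tetramers (SE-positive or SE-negative) at 250 nM.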

interaction with the SE ligand (in words): higher affinity for the SE ligand
B1: Cit-CRT: recombinant mouse CRT citrullinated in vitro with PAD from rabbit skeleton muscle (protein, UniProt P14211 18-416, looked up)
Calreticulin: DPAIYFKEQFLDGDAWTNRWVESKHKSDFGKFVLSSGKFYGDLEKDKGLQTSQDARFYALSAKFEPFSNKGQTLVVQFTVKHEQNIDCGGGYVKLFPSGLDQKDMHGDSEYNIMFGPDICGPGTKKVHVIFNYKGKNVLINKDIRCKDDEFTHLYTLIVRPDNTYEVKIDNSQVESGSLEDDWDFLPPKKIKDPDAAKPEDWDERAKIDDPTDSKPEDWDKPEHIPDPDAKKPEDWDEEMDGEWEPPVIQNPEYKGEWKPRQIDNPDYKGTWIHPEIDNPEYSPDANIYAYDSFAVLGLDLWQVKSGTIFDNFLITNDEAYAEEFGNETWGVTKAAEKQMKDKQDEEQRLKEEEEDKKRKEEEEAEDKEDDDDRDEDEDEEDEKEEDEEESPGQAKDEL
modifications: citrullinated
